Data published in ChEMBL document CHEMBL4368898, “Tridecaptin-inspired antimicrobial peptides with activity against multidrug-resistant Gram-negative bacteria” (Medchemcomm, 2019).
Values after ≈ are worked out from the molar mass of the structure shown. Where a SMILES comes first, the peptide text is derived from it. [ ]: non-standard residue; d: D form. The star is where a group is joined. d(aIle) = CC[C@H](C)[C@@H](N)C(=O)O; dOrn = NCCC[C@@H](N)C(=O)O; dDab = NCC[C@@H](N)C(=O)O; Octanoyl = CCCCCCCC(=O)*; Orn = NCCC[C@H](N)C(=O)O; Dab = NCC[C@H](N)C(=O)O

What was measured:
Format in all cases: functional
[1] = system: Klebsiella pneumoniae; assay: Antimicrobial activity against carbapenemase-producing Klebsiella pneumoniae IMP 170 assessed as inhibition of bacterial growth incubated for 18 hrs by CLSI based serial broth dilution method; details: IMP 170, 18 h
How it was run: (§1)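 MIC by microbroth dilution, run in duplicate, reported in μg mL−1 to three significant figures. The Gram-negative panel includes environmental isolates from sewage-contaminated water in Lebanon and clinical isolates from patients. Strains are classed by carbapenemase production.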

[2] = system: Klebsiella pneumoniae; assay: Antimicrobial activity against carbapenemase-producing Klebsiella pneumoniae IMP 204 assessed as inhibition of bacterial growth incubated for 18 hrs by CLSI based serial broth dilution method; details: IMP 204, 18 h; how it was run: as §1
[3] = system: Pseudomonas oleovorans; assay: Antimicrobial activity against carbapenemase-non-producing Pseudomonas pseudoalcaligenes assessed as inhibition of bacterial growth incubated for 18 hrs by CLSI based serial broth dilution method; details: Ectopseudomonas oleovorans; how it was run: as §1
[4] = system: Klebsiella pneumoniae; assay: Antimicrobial activity against carbapenemase-non-producing Klebsiella pneumoniae assessed as inhibition of bacterial growth incubated for 18 hrs by CLSI based serial broth dilution method; how it was run: as §1
[5] = system: Acinetobacter baumannii; assay: Antimicrobial activity against carbapenemase-producing Acinetobacter baumannii ACM 29 assessed as inhibition of bacterial growth incubated for 18 hrs by CLSI based serial broth dilution method; details: ACM 29, 18 h; how it was run: as §1
[6] = system: Acinetobacter baumannii; assay: Antimicrobial activity against carbapenemase-producing Acinetobacter baumannii ACM 11 assessed as inhibition of bacterial growth incubated for 18 hrs by CLSI based serial broth dilution method; details: ACM 11, 18 h; how it was run: as §1
[7] = system: Enterobacter cloacae; assay: Antimicrobial activity against carbapenemase-producing Enterobacter cloacae […] assessed as inhibition of bacterial growth incubated for 18 hrs by CLSI based serial broth dilution method; how it was run: as §1
[8] = system: Klebsiella pneumoniae; assay: Antimicrobial activity against carbapenemase-producing Klebsiella pneumoniae IMP 216 assessed as inhibition of bacterial growth incubated for 18 hrs by CLSI based serial broth dilution method; details: IMP 216, 18 h; how it was run: as §1
[9] = system: Klebsiella pneumoniae; assay: Antimicrobial activity against carbapenemase-producing Klebsiella pneumoniae IMP 177 assessed as inhibition of bacterial growth incubated for 18 hrs by CLSI based serial broth dilution method; details: IMP 177, 18 h; how it was run: as §1
[10] = system: Klebsiella pneumoniae; assay: Antimicrobial activity against carbapenemase-producing Klebsiella pneumoniae IMP 485 assessed as inhibition of bacterial growth incubated for 18 hrs by CLSI based serial broth dilution method; details: IMP 485, 18 h; how it was run: as §1
[11] = system: Acinetobacter baumannii; assay: Antimicrobial activity against carbapenemase-non-producing Acinetobacter baumannii assessed as inhibition of bacterial growth incubated for 18 hrs by CLSI based serial broth dilution method; how it was run: as §1

| SMILES | MIC [1] [µg/mL] | MIC [2] [µg/mL] | MIC [3] [µg/mL] | MIC [4] [µg/mL] | MIC [5] [µg/mL] | MIC [6] [µg/mL] | MIC [7] [µg/mL] | MIC [8] [µg/mL] | MIC [9] [µg/mL] | MIC [10] [µg/mL] | MIC [11] [µg/mL] |
| --- | --- | --- | --- | --- | --- | --- | --- | --- | --- | --- | --- |
| CCCCCCCC(=O)N[C@@H](C(=O)N[C@H](CCCCN)C(=O)NCC(=O)N[C@H](CO)C(=O)N[C@H](Cc1c[nH]c2ccccc12)C(=O)N[C@@H](CO)C(=O)N[C@@H](CCCCN)C(=O)N[C@H](CCCCN)C(=O)N[C@@H](Cc1ccccc1)C(=O)N[C@@H](CCC(=O)O)C(=O)N[C@H](C(=O)N[C@@H](C(=O)N[C@@H](C)C(=O)O)[C@@H](C)CC)C(C)C)C(C)C (HELM PEPTIDE1{[CCCCCCCC(=O)[*:2]].[dV].[dK].G.[dS].[dW].S.K.[dK].F.E.V.[CC[C@H](C)[C@@H](N[*:1])C(=O)[*:2]].A}$$$$V2.0) | 50 (≈ 31.2 µM) | 50 (≈ 31.2 µM) | 100 (≈ 62.3 µM) | 50 (≈ 31.2 µM) | 25 (≈ 15.6 µM) | 25 (≈ 15.6 µM) | 25 (≈ 15.6 µM) | 25 (≈ 15.6 µM) | 25 (≈ 15.6 µM) | 25 (≈ 15.6 µM) | 6.25 (≈ 3.89 µM) |
| CCCCCCCC(=O)N[C@@H](C(=O)N[C@H](CCCCN)C(=O)NCC(=O)N[C@H](CO)C(=O)N[C@H](Cc1c[nH]c2ccccc12)C(=O)N[C@@H](CO)C(=O)N[C@@H](CCCCN)C(=O)N[C@H](CCCCN)C(=O)N[C@@H](Cc1ccccc1)C(=O)N[C@@H](CCC(=O)O)C(=O)N[C@H](C(=O)N[C@@H](C(=O)N[C@@H](C)C(=O)O)C(C)C)C(C)C)C(C)C (HELM PEPTIDE1{[CCCCCCCC(=O)[*:2]].[dV].[dK].G.[dS].[dW].S.K.[dK].F.E.V.[dV].A}$$$$V2.0) | > 100 | > 100 | > 100 | > 100 | > 100 | > 100 | > 100 | > 100 | > 100 | > 100 | > 100 |
| CCCCCCCC(=O)N[C@@H](C(=O)N[C@H](CCCN)C(=O)NCC(=O)N[C@H](CO)C(=O)N[C@H](Cc1c[nH]c2ccccc12)C(=O)N[C@@H](CO)C(=O)N[C@@H](CCCN)C(=O)N[C@H](CCCN)C(=O)N[C@@H](Cc1ccccc1)C(=O)N[C@@H](CCC(=O)O)C(=O)N[C@H](C(=O)N[C@@H](C(=O)N[C@@H](C)C(=O)O)C(C)C)C(C)C)C(C)C (Octanoyl-[dV][dOrn]G[dS][dW]S[Orn][dOrn]FEV[dV]A-OH) | 25 (≈ 16.1 µM) | 12.5 (≈ 8.07 µM) | 6.25 (≈ 4.04 µM) | 50 (≈ 32.3 µM) | 50 (≈ 32.3 µM) | 25 (≈ 16.1 µM) | 12.5 (≈ 8.07 µM) | 12.5 (≈ 8.07 µM) | 12.5 (≈ 8.07 µM) | 12.5 (≈ 8.07 µM) | 25 (≈ 16.1 µM) |

More lines, in order of falling MIC [1], values ahead:

| MIC [1] [µg/mL] | MIC [2] [µg/mL] | MIC [3] [µg/mL] | MIC [4] [µg/mL] | MIC [5] [µg/mL] | MIC [6] [µg/mL] | MIC [7] [µg/mL] | MIC [8] [µg/mL] | MIC [9] [µg/mL] | MIC [10] [µg/mL] | MIC [11] [µg/mL] | SMILES |
| --- | --- | --- | --- | --- | --- | --- | --- | --- | --- | --- | --- |
| 25 (≈ 15.9 µM) | 25 (≈ 15.9 µM) | 25 (≈ 15.9 µM) | 50 (≈ 31.7 µM) | 50 (≈ 31.7 µM) | 25 (≈ 15.9 µM) | 25 (≈ 15.9 µM) | 25 (≈ 15.9 µM) | 25 (≈ 15.9 µM) | 25 (≈ 15.9 µM) | 50 (≈ 31.7 µM) | CCCCCCCC(=O)N[C@@H](C(=O)N[C@H](CCCCN)C(=O)NCC(=O)N[C@H](CO)C(=O)N[C@H](Cc1c[nH]c2ccccc12)C(=O)N[C@@H](CO)C(=O)N[C@@H](CCCCN)C(=O)N[C@H](CCN)C(=O)N[C@@H](Cc1ccccc1)C(=O)N[C@@H](CCC(=O)O)C(=O)N[C@H](C(=O)N[C@@H](C(=O)N[C@@H](C)C(=O)O)[C@@H](C)CC)C(C)C)C(C)C (Octanoyl-[dV][dK]G[dS][dW]SK[dDab]FEV[d(aIle)]A-OH) |
| 25 (≈ 16.1 µM) | 25 (≈ 16.1 µM) | 12.5 (≈ 8.07 µM) | 100 (≈ 64.6 µM) | 50 (≈ 32.3 µM) | 50 (≈ 32.3 µM) | 25 (≈ 16.1 µM) | 25 (≈ 16.1 µM) | 25 (≈ 16.1 µM) | 25 (≈ 16.1 µM) | 100 (≈ 64.6 µM) | CCCCCCCC(=O)N[C@@H](C(=O)N[C@H](CCCN)C(=O)NCC(=O)N[C@H](CO)C(=O)N[C@H](Cc1c[nH]c2ccccc12)C(=O)N[C@@H](CO)C(=O)N[C@@H](CCCN)C(=O)N[C@H](CCN)C(=O)N[C@@H](Cc1ccccc1)C(=O)N[C@@H](CCC(=O)O)C(=O)N[C@H](C(=O)N[C@@H](C(=O)N[C@@H](C)C(=O)O)[C@@H](C)CC)C(C)C)C(C)C (Octanoyl-[dV][dOrn]G[dS][dW]S[Orn][dDab]FEV[d(aIle)]A-OH) |
| 25 (≈ 16 µM) | 25 (≈ 16 µM) | 50 (≈ 32 µM) | 12.5 (≈ 8 µM) | 50 (≈ 32 µM) | 50 (≈ 32 µM) | 6.25 (≈ 4 µM) | 6.25 (≈ 4 µM) | 25 (≈ 16 µM) | 25 (≈ 16 µM) | 12.5 (≈ 8 µM) | CCCCCCCC(=O)N[C@@H](C(=O)N[C@H](CCCN)C(=O)NCC(=O)N[C@H](CO)C(=O)N[C@H](Cc1c[nH]c2ccccc12)C(=O)N[C@@H](CO)C(=O)N[C@@H](CCCN)C(=O)N[C@H](CCCN)C(=O)N[C@@H](Cc1ccccc1)C(=O)N[C@@H](CCC(=O)O)C(=O)N[C@H](C(=O)N[C@@H](C(=O)N[C@@H](C)C(=O)O)[C@@H](C)CC)C(C)C)C(C)C (Octanoyl-[dV][dOrn]G[dS][dW]S[Orn][dOrn]FEV[d(aIle)]A-OH) |
| 12.5 (≈ 8.3 µM) | 12.5 (≈ 8.3 µM) | 50 (≈ 33.2 µM) | 12.5 (≈ 8.3 µM) | 50 (≈ 33.2 µM) | 100 (≈ 66.4 µM) | 6.25 (≈ 4.15 µM) | 12.5 (≈ 8.3 µM) | 25 (≈ 16.6 µM) | 12.5 (≈ 8.3 µM) | 25 (≈ 16.6 µM) | CCCCCCCC(=O)N[C@@H](C(=O)N[C@H](CCN)C(=O)NCC(=O)N[C@H](CO)C(=O)N[C@H](Cc1c[nH]c2ccccc12)C(=O)N[C@@H](CO)C(=O)N[C@@H](CCN)C(=O)N[C@H](CCN)C(=O)N[C@@H](Cc1ccccc1)C(=O)N[C@@H](CCC(=O)O)C(=O)N[C@H](C(=O)N[C@@H](C(=O)N[C@@H](C)C(=O)O)C(C)C)C(C)C)C(C)C (Octanoyl-[dV][dDab]G[dS][dW]S[Dab][dDab]FEV[dV]A-OH) |
| 6.25 (≈ 4.11 µM) | 12.5 (≈ 8.22 µM) | 50 (≈ 32.9 µM) | 6.25 (≈ 4.11 µM) | 25 (≈ 16.4 µM) | 25 (≈ 16.4 µM) | 3.13 (≈ 2.06 µM) | 6.25 (≈ 4.11 µM) | 6.25 (≈ 4.11 µM) | 6.25 (≈ 4.11 µM) | 12.5 (≈ 8.22 µM) | CCCCCCCC(=O)N[C@@H](C(=O)N[C@H](CCN)C(=O)NCC(=O)N[C@H](CO)C(=O)N[C@H](Cc1c[nH]c2ccccc12)C(=O)N[C@@H](CO)C(=O)N[C@@H](CCN)C(=O)N[C@H](CCN)C(=O)N[C@@H](Cc1ccccc1)C(=O)N[C@@H](CCC(=O)O)C(=O)N[C@H](C(=O)N[C@@H](C(=O)N[C@@H](C)C(=O)O)[C@@H](C)CC)C(C)C)C(C)C |
